In brackets after ≈: the same amount, converted by molar mass. Activity calls are given as the source filed them. The calls are words filed in the database; no cut-off is given here.
Columns and labels:
[1] = test system: Staphylococcus epidermidis; assay: Antibacterial activity against methicillin-resistant Staphylococcus epidermidis ATCC 35984 assessed as bacterial growth inhibition incubated for 16 hrs by broth microdilution susceptibility test; type: functional
Method in brief: (§1)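 CLSI broth microdilution with 11 twofold dilutions (0.05–50 μM). About 10^5 cells per well from a log-phase culture. DMSO vehicle up to 0.5% v/v. At least three independent experiments.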

[2] = test system: Enterococcus faecalis; assay: Antibacterial activity against Enterococcus faecalis OG1RF ATCC 47077 assessed as bacterial growth inhibition incubated for 16 hrs by broth microdilution susceptibility test; type: functional
[3] = test system: Mycobacterium tuberculosis; assay: Antibacterial activity against Mycobacterium tuberculosis CDC1551 assessed as bacterial growth inhibition incubated for 5 days by luminescence based analysis; type: functional; conditions: CDC1551, 120 h, time 5 day
Method in brief: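 Bioluminescent Mtb-lux CDC1551 reporter grown in Middlebrook 7H9 with 0.05% Tween 80, 10% OADC and kanamycin to OD600 0.4–0.8, then diluted to OD600 0.02. Added to twofold drug dilutions (0.003–200 μM). Incubated 5 days at 37 °C, 5% CO2. Luminescence read against 1% DMSO and 10 μM rifampicin controls to give % growth inhibition. MIC taken from a modified Gompertz fit.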

[4] = test system: HeLa; assay: Cytotoxicity against human HeLa cells assessed as reduction in cell viability incubated for 24 hrs by LDH release assay; type: toxicity, cell-based
Method in brief: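 HeLa cells in DMEM with 10% FBS, treated at 70–80% confluence with 25, 50 and 100 μM for 24 h. LDH in supernatant measured by 30 min reaction at room temperature, then stop solution and absorbance at 490 nm. Controls: 2% Triton X-100 (maximum), medium only, DMSO vehicle. Three independent experiments.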

[5] = test system: J774; assay: Cytotoxicity against mouse J774 cells assessed as reduction in cell viability […] by Alamar blue assay; type: toxicity, cell-based
[6] = test system: HepG2; assay: Cytotoxicity against human HepG2 cells assessed as reduction in cell viability […] by Alamar blue assay; type: toxicity, cell-based
[7] = test system: Staphylococcus aureus; assay: Antibiofilm activity against methicillin-resistant Staphylococcus aureus BAA-1707 biofilms assessed as biofilm eradication incubated for 24 hrs followed by incubation for 24 hrs in fresh medium by Calgary biofilm device assay; type: functional
Method in brief: (§2)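 Calgary biofilm device. Mid-log culture diluted 1000-fold in TSB with 0.5% glucose; biofilms grown on pegs 24 h at 37 °C. Pegs washed and challenged with twofold compound dilutions for 24 h at 37 °C, then moved to fresh medium for 24 h. MBEC is the lowest concentration leaving wells non-turbid. At least three independent experiments.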

[8] = test system: Staphylococcus aureus; assay: Bactericidal activity against methicillin-resistant Staphylococcus aureus BAA-44 planktonic cells assessed as planktonic eradication incubated for 24 hrs followed by incubation for overnight in fresh medium by Calgary biofilm device assay; type: functional
Method in brief: (§3)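 Calgary biofilm device. Biofilms grown 24 h at 37 °C in TSB with 0.5% glucose, then challenged 24 h with twofold compound dilutions. 20 μL of challenge medium transferred into fresh TSB with 0.5% glucose and incubated overnight at 37 °C. MBC is the concentration with no visible turbidity. At least three independent experiments.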

[9] = test system: Staphylococcus aureus; assay: Antibiofilm activity against methicillin-resistant Staphylococcus aureus BAA-44 biofilms assessed as biofilm eradication incubated for 24 hrs followed by incubation for 24 hrs in fresh medium by Calgary biofilm device assay; type: functional; method in brief: as §2
[10] = test system: Staphylococcus epidermidis; assay: Bactericidal activity against methicillin-resistant Staphylococcus epidermidis ATCC 35984 planktonic cells assessed as planktonic eradication incubated for 24 hrs followed by incubation for overnight in fresh medium by Calgary biofilm device assay; type: functional; method in brief: as §3
[11] = test system: Staphylococcus epidermidis; assay: Antibiofilm activity against methicillin-resistant Staphylococcus epidermidis ATCC 35984 biofilms assessed as biofilm eradication incubated for 24 hrs followed by incubation for 24 hrs in fresh medium by Calgary biofilm device assay; type: functional; method in brief: as §2
[12] = test system: Enterococcus faecium; assay: Bactericidal activity against methicillin-resistant vancomycin-resistant Enterococcus faecium ATCC 700221 planktonic cells assessed as planktonic eradication incubated for 24 hrs followed by incubation for overnight in fresh medium by Calgary biofilm device assay; type: functional; method in brief: as §3
[13] = test system: Enterococcus faecium; assay: Antibiofilm activity against methicillin-resistant vancomycin-resistant Enterococcus faecium ATCC 700221 biofilms assessed as biofilm eradication incubated for 24 hrs followed by incubation for 24 hrs in fresh medium by Calgary biofilm device assay; type: functional; method in brief: as §2
[14] = test system: Enterococcus faecalis; assay: Bactericidal activity against […] Enterococcus faecalis OG1RF ATCC 47077 planktonic cells assessed as planktonic eradication incubated for 24 hrs followed by incubation for overnight in fresh medium by Calgary biofilm device assay; type: functional
Method in brief: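 Calgary biofilm device in BHI. Biofilms grown 24 h at 37 °C and challenged 24 h with twofold compound dilutions. Challenge medium subcultured 1:10 into fresh BHI overnight at 37 °C. MBC is the concentration with no turbidity. At least three independent experiments.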

[15] = test system: Enterococcus faecalis; assay: Antibiofilm activity against Enterococcus faecalis OG1RF ATCC 47077 biofilms assessed as biofilm eradication incubated for 24 hrs followed by incubation for 24 hrs in fresh medium by Calgary biofilm device assay; type: functional
Method in brief: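 Calgary biofilm device. Biofilms grown 24 h at 37 °C in BHI from mid-log culture diluted 1000-fold. Pegs washed and then challenged 24 h with twofold serial dilutions. Pegs moved to fresh BHI for 24 h recovery. MBEC = lowest concentration leaving no turbidity; at least three independent experiments.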

[16] = test system: Erythrocyte; assay: Hemolytic activity against human RBC at 200 uM measured after 1 hr; type: toxicity, cell-based
Method in brief: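 2% hRBCs exposed to compound at 200 μM final, added from DMSO stock, for 1 h at 37 °C. Supernatant OD read at 405 nm. Hemolysis normalized between DMSO (0%) and Triton X (100%); three independent experiments.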

[17] = test system: Staphylococcus aureus; assay: Induction of iron starvation in methicillin-resistant Staphylococcus aureus BAA-1707 biofilms assessed as upregulation of sfaA gene expression at 1 uM incubated for 4 hrs by RT-qPCR analysis; type: functional
Method in brief: (§4)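 MRSA BAA-1707 grown in TSB with 0.5% glucose to OD600 ~0.8–1.0, then biofilms formed 20 h at 37 °C statically in gelatin-coated 24-well plates. Biofilms treated 4 h at 37 °C with compound (1 μM or 1/10 MBEC) or DMSO vehicle. RNA extracted; only RIN ≥7 samples used. One-step SYBR RT-qPCR; ΔCT normalised to ptaA. Three independent experiments.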

[18] = test system: Staphylococcus aureus; assay: Induction of iron starvation in methicillin-resistant Staphylococcus aureus BAA-1707 biofilms assessed as upregulation of sfaA gene expression at 1/10XMBEC incubated for 4 hrs by RT-qPCR analysis; type: functional; method in brief: as §4
[19] = test system: Staphylococcus aureus; assay: Induction of iron starvation in methicillin-resistant Staphylococcus aureus BAA-1707 biofilms assessed as upregulation of sbnC gene expression at 1 uM incubated for 4 hrs by RT-qPCR analysis; type: functional; method in brief: as §4
[20] = test system: Staphylococcus aureus; assay: Induction of iron starvation in methicillin-resistant Staphylococcus aureus BAA-1707 biofilms assessed as upregulation of sbnC gene expression at 1/10XMBEC incubated for 4 hrs by RT-qPCR analysis; type: functional; method in brief: as §4
[21] = test system: Staphylococcus aureus; assay: Induction of iron starvation in methicillin-resistant Staphylococcus aureus BAA-1707 biofilms assessed as upregulation of isdB gene expression at 1 uM incubated for 4 hrs by RT-qPCR analysis; type: functional; method in brief: as §4
[22] = test system: Staphylococcus aureus; assay: Induction of iron starvation in methicillin-resistant Staphylococcus aureus BAA-1707 biofilms assessed as upregulation of isdB gene expression at 1/10XMBEC incubated for 4 hrs by RT-qPCR analysis; type: functional; method in brief: as §4
[23] = test system: Staphylococcus aureus; assay: Induction of iron starvation in methicillin-resistant Staphylococcus aureus BAA-1707 biofilms assessed as upregulation of MW0695 gene expression at 1 uM incubated for 4 hrs by RT-qPCR analysis; type: functional; method in brief: as §4
[24] = test system: Staphylococcus aureus; assay: Induction of iron starvation in methicillin-resistant Staphylococcus aureus BAA-1707 biofilms assessed as upregulation of MW0695 gene expression at 1/10XMBEC incubated for 4 hrs by RT-qPCR analysis; type: functional; method in brief: as §4
[25] = Dissociation constant, pKa of the compound at 125 uM by UV-vis spectrophotometric analysis; type: physicochemical; conditions: 125 µM
Method in brief: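 Compound at 125 μM final in phosphate buffers (KH₂PO₄/Na₂HPO₄) in 1:1 water/methanol, pH 4.07–9.66; ammonium hydroxide added for pH above 9.80. UV-vis scans 200–800 nm to find λmax of phenol and phenolate forms. Absorbance at each λmax plotted against pH.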

[26] = test system: Staphylococcus aureus; assay: Antibacterial activity against methicillin-resistant Staphylococcus aureus clinical isolate 1 assessed as bacterial growth inhibition; type: functional
[27] = test system: Staphylococcus aureus; assay: Antibacterial activity against methicillin-resistant Staphylococcus aureus clinical isolate 2 assessed as bacterial growth inhibition; type: functional
[28] = test system: Staphylococcus aureus; assay: Antibacterial activity against methicillin-resistant Staphylococcus aureus 129 assessed as bacterial growth inhibition; type: functional
[29] = test system: Staphylococcus aureus; assay: Antibacterial activity against methicillin-resistant Staphylococcus aureus 147 assessed as bacterial growth inhibition; type: functional
[30] = test system: Staphylococcus aureus; assay: Antibacterial activity against methicillin-resistant Staphylococcus aureus 138 assessed as bacterial growth inhibition; type: functional
[31] = test system: Staphylococcus aureus; assay: Antibacterial activity against methicillin-resistant Staphylococcus aureus 156 assessed as bacterial growth inhibition; type: functional
[32] = test system: Staphylococcus aureus; assay: Antibacterial activity against methicillin-resistant Staphylococcus aureus BAA-1707 assessed as bacterial growth inhibition incubated for 16 hrs by broth microdilution susceptibility test; type: functional; method in brief: as §1
[33] = test system: Staphylococcus aureus; assay: Antibacterial activity against methicillin-resistant Staphylococcus aureus BAA-44 assessed as bacterial growth inhibition incubated for 16 hrs by broth microdilution susceptibility test; type: functional
Method in brief: (§5)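 CLSI broth microdilution with 11 twofold dilutions (0.05–50 μM). Medium was LB for the staphylococci and BHI for VRE 700221. About 10^5 cells per well from a log-phase culture. […] DMSO vehicle up to 0.5% v/v. At least three independent experiments.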

[34] = test system: Enterococcus faecium; assay: Antibacterial activity against vancomycin-resistant Enterococcus faecium ATCC 700221 assessed as bacterial growth inhibition incubated for 16 hrs by broth microdilution susceptibility test; type: functional; method in brief: as §5
[35] = test system: Staphylococcus epidermidis; assay: Antibacterial activity against Staphylococcus epidermidis ATCC 12228 assessed as bacterial growth inhibition by broth microdilution method; type: functional

SMILES: Oc1c(Br)cc(Br)c2nc3ccccc3nc12
- MIC [1]: 2.35 µM (≈ 0.832 µg/mL)
- MIC [2]: 12.5 µM (≈ 4.43 µg/mL)
- MIC [3]: 13.7 µM (≈ 4.85 µg/mL)
- IC50 [4]: > 100 µM
- IC50 [5]: > 100 µM
- IC50 [6]: > 100 µM
- MBEC [7]: 100 µM
- MBC [8]: 37.5 µM (≈ 13.3 µg/mL)
- MBEC [9]: 75 µM
- MBC [10]: 25 µM (≈ 8.85 µg/mL)
- MBEC [11]: 50 µM
- MBC [12]: 18.8 µM (≈ 6.66 µg/mL)
- MBEC [13]: 12.5 µM
- MBC [14]: 25 µM (≈ 8.85 µg/mL)
- MBEC [15]: >200 µM
- Activity [16]: <= 1%
- Activity [17]: Active
- Activity [18]: Active
- Activity [19]: Active
- Activity [20]: Active
- Activity [21]: Active
- Activity [22]: Active
- Activity [23]: Active
- Activity [24]: Active
- pKa [25]: 7.12
- MIC [26]: 1.25 µM (≈ 0.443 µg/mL)
- MIC [27]: 1.25 µM (≈ 0.443 µg/mL)
- MIC [28]: 1.25 µM (≈ 0.443 µg/mL)
- MIC [29]: 1.25 µM (≈ 0.443 µg/mL)
- MIC [30]: 1.25 µM (≈ 0.443 µg/mL)
- MIC [31]: 1.25 µM (≈ 0.443 µg/mL)

SMILES: Oc1c(Br)ccc2nc3ccccc3nc12
- MIC [32]: 3.13 µM (≈ 0.861 µg/mL)
- MIC [33]: 3.13 µM (≈ 0.861 µg/mL)
- MIC [1]: 3.13 µM (≈ 0.861 µg/mL)
- MIC [34]: 6.25 µM (≈ 1.72 µg/mL)
- MIC [2]: 18.8 µM (≈ 5.17 µg/mL)
- MIC [35]: 6.25 µM (≈ 1.72 µg/mL)
